From ChEMBL document CHEMBL3352465, “The SAR development of substituted purine derivatives as selective CB2 agonists for the treatment of chronic pain” (Bioorg Med Chem Lett, 2014)
≈ marks a conversion by molar mass, not a printed value. Calls of active or inactive are those of the source. The calls are words filed in the database; no cut-off is given here.

What was measured:
Cannabinoid receptor 2 [1] = target: T1, Cannabinoid receptor 2 (Homo sapiens, UniProt P34972); assay: Agonist activity at human CB2 receptor expressed in CHO cells by [35S]-GTPgammaS binding assay relative to control; format: functional, cell-based
[2] = Drug metabolism in human liver microsomes at 2 uM after 0.5 hr by LC/MS/MS analysis; format: ADME; conditions: read-out: Drug metabolism
Cannabinoid receptor 2 [3] = target: T1, Cannabinoid receptor 2; assay: Agonist activity at human CB2 receptor expressed in CHO cells by [35S]-GTPgammaS binding assay; format: functional, cell-based
Cannabinoid receptor 1 [4] = target: T2, Cannabinoid receptor 1 (Homo sapiens, UniProt P21554); assay: Agonist activity at human CB1 receptor expressed in Sf9 cells by [35S]-GTPgammaS binding assay relative to control; format: functional
[5] = Drug metabolism in rat liver microsomes at 2 uM after 0.5 hr by LC/MS/MS analysis; format: ADME; conditions: read-out: Drug metabolism
[6] = Drug metabolism in dog liver microsomes at 2 uM after 0.5 hr by LC/MS/MS analysis; format: ADME, Canis lupus familiaris; conditions: read-out: Drug metabolism
Cannabinoid receptor 1 [7] = target: T2, Cannabinoid receptor 1; assay: Agonist activity at human CB1 receptor expressed in Sf9 cells by [35S]-GTPgammaS binding assay; format: functional
Rattus norvegicus [8] = species on record: Rattus norvegicus; assay: Inhibition of GABA gated chloride channel in rat cortex at 10 uM by radioligand binding assay
In short: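 Radioligand binding to GABA-gated chloride channels from rat, run by an outside contract lab.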

[9] = Drug excretion in rat urine assessed as phase 2 glucuronide metabolite; format: ADME
[10] = Half life in Beagle dog at 1 mg/kg, po; format: ADME, organism-based, Canis lupus familiaris; set-up: dose 1 mg/kg, route oral; conditions: in vivo
In short: (§1)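 Plasma PK after intravenous and oral dosing at 1 mg/kg each route; male Sprague-Dawley rats and male Beagle dogs. Clearance and steady-state volume from the iv leg, half-life and bioavailability from the po leg.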

[11] = AUC in Sprague-Dawley rat at 1 mg/kg, iv and 1 mg/kg, po; format: ADME, organism-based; conditions: plasma; in short: as §1
[12] = Oral bioavailability in Sprague-Dawley rat at 1 mg/kg; format: ADME, organism-based; conditions: in vivo; in short: as §1
[13] = Half life in Sprague-Dawley rat at 1 mg/kg, po; format: ADME, organism-based; set-up: dose 1 mg/kg, route oral; conditions: in vivo; in short: as §1
[14] = Lipophilicity, log P of the compound; format: physicochemical; conditions: octanol/water
MDCK = assay: Permeability across MDCK cells expressing human P-gp; format: ADME, cell-based, Canis lupus familiaris; conditions: dog
In short: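 Bi-directional permeability was measured across an MDCK line expressing human P-gp to test whether the compound is a P-gp substrate.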

[15] = Oral bioavailability in Beagle dog at 1 mg/kg; format: ADME, organism-based, Canis lupus familiaris; conditions: in vivo; in short: as §1
CYP2C9 = CYP2C9 (Homo sapiens, UniProt P11712); assay: Drug metabolism assessed as human CYP2C9-mediated compound turnover; format: ADME; conditions: recombinant enzyme, read-out: Drug metabolism
In short: (§2)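 Oxidative turnover was assessed with recombinant human P450 enzymes to identify which isoforms contribute to metabolite formation.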

Cytochrome P450 1A2 = target: T3, Cytochrome P450 1A2 (Homo sapiens, UniProt P05177); assay: Effect on CYP1A2 (unknown origin) up to 10 uM; format: ADME
T3 sequence (P05177 whole entry): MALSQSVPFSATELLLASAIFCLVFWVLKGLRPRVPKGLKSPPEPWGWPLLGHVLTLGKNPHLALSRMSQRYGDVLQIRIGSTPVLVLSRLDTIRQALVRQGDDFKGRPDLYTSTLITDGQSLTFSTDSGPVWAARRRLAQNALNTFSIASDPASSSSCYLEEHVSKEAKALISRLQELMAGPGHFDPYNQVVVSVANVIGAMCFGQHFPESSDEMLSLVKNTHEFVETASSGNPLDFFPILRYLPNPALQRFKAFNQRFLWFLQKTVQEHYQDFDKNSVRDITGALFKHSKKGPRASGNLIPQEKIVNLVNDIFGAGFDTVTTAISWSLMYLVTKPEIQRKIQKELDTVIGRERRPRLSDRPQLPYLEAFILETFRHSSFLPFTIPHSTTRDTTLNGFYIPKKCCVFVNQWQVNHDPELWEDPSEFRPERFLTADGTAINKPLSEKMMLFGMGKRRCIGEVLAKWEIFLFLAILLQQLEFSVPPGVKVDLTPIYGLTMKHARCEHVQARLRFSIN

Rattus norvegicus [16] = assay: Analgesic activity in monoiodoacetic acid-induced joint pain rat model assessed as inhibition of differential weight bearing capacity at 1 mg/kg, po administered 20 days post MIA challenge relative to vehicle treated control; format: functional, organism-based; set-up: dose 1 mg/kg
In short: (§3)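 Rats got 0.3 mg MIA intra-articular into the right knee and saline into the left on day 0. On day 20 they were randomized and dosed po with vehicle (1% CMC in water with 0.25% Tween 80), agonist 1 mg/kg, SR-144528 3 mg/kg, or antagonist given 30 min before agonist. Incapacitance (differential hind-limb weight bearing) was read 2 h after agonist; n = 6/group; Dunnett's test versus vehicle.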

Rattus norvegicus [17] = assay: Analgesic activity in monoiodoacetic acid-induced joint pain rat model assessed as inhibition of differential weight bearing capacity at 1 mg/kg, po administered 20 days post MIA challenge co-administered with 3 mg/kg SR-144528 relative to vehicle treated control; format: functional, organism-based; in short: as §3
[18] = Cmax in Beagle dog at 1 mg/kg, iv and 1 mg/kg, po; format: ADME, organism-based, Canis lupus familiaris; conditions: in vivo; in short: as §1
Cytochrome P450 2C9 = Cytochrome P450 2C9 (Homo sapiens, UniProt P11712); assay: Effect on CYP2C9 (unknown origin) up to 10 uM; format: ADME
[19] = Drug excretion in rat urine assessed as sulfate metabolite; format: ADME
Rattus norvegicus [20] = assay: Analgesic activity in monoiodoacetic acid-induced joint pain rat model assessed as inhibition of differential weight bearing capacity compound administered orally post MIA challenge measured 2 hrs after compound dose on day 12 post MIA challenge relative to vehicle treated control; format: functional; conditions: po
In short: (§4)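 MIA knee-joint pain in rats; oral doses of 0.1, 0.3 and 1 mg/kg, with diclofenac 5 mg/kg po as comparator. Differential hind-limb weight bearing was measured by incapacitance tester on day 12 post MIA, 2 h after dosing; n = 5/group; Student's t-test versus vehicle. ED50 was derived from the dose response.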

[21] = Volume of distribution at steady state in Beagle dog at 1 mg/kg, iv and 1 mg/kg, po; format: ADME, organism-based, Canis lupus familiaris; conditions: in vivo, read-out: Vdss; in short: as §1
CYP3A4 = CYP3A4 (Homo sapiens, UniProt P08684); assay: Drug metabolism assessed as human CYP3A4-mediated oxidative compound turnover; format: ADME; conditions: recombinant enzyme, read-out: Drug metabolism; in short: as §2
[22] = Clearance in Beagle dog at 1 mg/kg, iv; format: ADME, organism-based, Canis lupus familiaris; set-up: dose 1 mg/kg, route intravenous; conditions: in vivo
[23] = Volume of distribution at steady state in Sprague-Dawley rat at 1 mg/kg, iv and 1 mg/kg, po; format: ADME, organism-based; conditions: in vivo, read-out: Vdss; in short: as §1
Cytochrome P450 2D6 = Cytochrome P450 2D6 (Homo sapiens, UniProt P10635); assay: Effect on CYP2D6 (unknown origin) up to 10 uM; format: ADME
[24] = Drug excretion in rat bile assessed as sulfate metabolite; format: ADME
[25] = Clearance in Sprague-Dawley rat at 1 mg/kg, iv; format: ADME, organism-based; set-up: dose 1 mg/kg, route intravenous; conditions: in vivo
[26] = Dissociation constant, pKa of the compound; format: physicochemical
[27] = Cmax in Sprague-Dawley rat at 1 mg/kg, iv and 1 mg/kg, po; format: ADME, organism-based; conditions: in vivo; in short: as §1
CYP1A2 = target: T4, CYP1A2 (Homo sapiens, UniProt P05177); assay: Drug metabolism assessed as human CYP1A2-mediated compound turnover; format: ADME; conditions: recombinant enzyme, read-out: Drug metabolism; in short: as §2
T4 sequence (P05177 whole entry): T3 sequence (P05177 whole entry)

Rattus norvegicus [28] = assay: Toxicity in rat assessed as behavioral impairment up to 30 mg/kg, po by rotorod test; format: organism-based; set-up: dose 30 mg/kg, route oral; conditions: in vivo
In short: (§5)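 Rats were dosed orally up to 30 mg/kg and checked for hypothermia and for rotorod performance. CP-55,940 0.5 mg/kg ip served as positive control.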

[29] = AUC in Beagle dog at 1 mg/kg, iv and 1 mg/kg, po; format: ADME, organism-based, Canis lupus familiaris; conditions: plasma; in short: as §1
Rattus norvegicus [30] = assay: Analgesic activity in monoiodoacetic acid-induced joint pain rat model assessed as inhibition of differential weight bearing capacity at 1 mg/kg, po bid for 5 days starting 20 days post MIA challenge relative to vehicle treated control; format: functional, organism-based; set-up: dose 1 mg/kg
In short: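 MIA knee-joint pain model in rats; repeat oral dosing at 1.0 mg/kg bid for 5 days. Incapacitance efficacy was compared between day 1 and day 5, and plasma exposures were monitored over the period.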

[31] = Aqueous solubility of the compound at pH 6.5; format: physicochemical
In short: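 Aqueous solubility measured at pH 6.5.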

[32] = Drug excretion in rat bile assessed as phase 2 glucuronide metabolite; format: ADME
Cytochrome P450 3A4 = Cytochrome P450 3A4 (Homo sapiens, UniProt P08684); assay: Effect on CYP3A4 (unknown origin) up to 10 uM; format: ADME
Rattus norvegicus [33] = assay: Analgesic activity in monoiodoacetic acid-induced joint pain rat model assessed as inhibition of differential weight bearing capacity at 5 mg/kg, po measured 2 hrs after compound dose on day 12 post MIA challenge relative to vehicle treated control; format: functional, organism-based; set-up: dose 5 mg/kg; in short: as §4
Rattus norvegicus [34] = assay: Toxicity in rat assessed as hypothermia up to 30 mg/kg, po; format: organism-based; set-up: dose 30 mg/kg, route oral; conditions: in vivo; in short: as §5
[35] = Inhibition of GABA gated chloride channel in rat cortex by radioligand binding assay

T2 sequence (P21554 whole entry): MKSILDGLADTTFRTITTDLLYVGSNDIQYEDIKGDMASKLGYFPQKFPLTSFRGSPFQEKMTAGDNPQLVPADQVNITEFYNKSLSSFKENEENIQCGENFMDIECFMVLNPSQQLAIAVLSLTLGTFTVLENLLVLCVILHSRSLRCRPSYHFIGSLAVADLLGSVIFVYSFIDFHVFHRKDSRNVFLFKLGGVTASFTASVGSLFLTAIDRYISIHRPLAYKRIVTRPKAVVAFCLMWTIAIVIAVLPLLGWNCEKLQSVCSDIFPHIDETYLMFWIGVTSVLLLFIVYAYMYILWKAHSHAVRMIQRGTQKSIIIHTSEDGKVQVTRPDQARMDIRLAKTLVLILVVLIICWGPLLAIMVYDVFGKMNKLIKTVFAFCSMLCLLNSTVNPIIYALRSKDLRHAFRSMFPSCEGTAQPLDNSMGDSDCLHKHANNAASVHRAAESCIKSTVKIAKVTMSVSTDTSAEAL
T1 sequence (P34972 whole entry): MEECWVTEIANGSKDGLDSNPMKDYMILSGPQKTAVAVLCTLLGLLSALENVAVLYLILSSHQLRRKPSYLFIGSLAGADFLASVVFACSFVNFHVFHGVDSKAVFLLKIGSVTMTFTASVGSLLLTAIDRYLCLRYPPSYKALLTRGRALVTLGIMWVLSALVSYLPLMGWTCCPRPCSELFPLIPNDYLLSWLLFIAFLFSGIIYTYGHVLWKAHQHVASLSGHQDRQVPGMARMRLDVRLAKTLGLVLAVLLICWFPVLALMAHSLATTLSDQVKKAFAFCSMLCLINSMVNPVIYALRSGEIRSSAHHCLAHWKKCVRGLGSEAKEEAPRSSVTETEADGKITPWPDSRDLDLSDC
Sequence of CYP2C9 (P11712 whole entry, canonical isoform): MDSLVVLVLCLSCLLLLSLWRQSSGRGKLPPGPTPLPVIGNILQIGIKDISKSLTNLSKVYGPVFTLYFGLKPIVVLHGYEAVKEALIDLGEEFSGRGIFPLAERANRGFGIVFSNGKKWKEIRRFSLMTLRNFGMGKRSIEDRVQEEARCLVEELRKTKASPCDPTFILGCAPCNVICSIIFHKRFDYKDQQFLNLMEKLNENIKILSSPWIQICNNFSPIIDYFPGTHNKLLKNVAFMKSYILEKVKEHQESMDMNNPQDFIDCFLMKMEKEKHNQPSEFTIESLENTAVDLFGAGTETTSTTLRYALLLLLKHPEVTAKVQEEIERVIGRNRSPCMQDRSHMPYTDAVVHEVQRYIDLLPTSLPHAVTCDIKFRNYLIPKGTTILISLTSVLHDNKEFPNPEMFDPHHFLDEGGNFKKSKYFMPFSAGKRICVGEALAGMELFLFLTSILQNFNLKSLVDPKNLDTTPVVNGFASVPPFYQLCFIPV
Sequence of Cytochrome P450 2C9 (P11712 whole entry): as the sequence (P11712 whole entry, canonical isoform) above
Sequence of Cytochrome P450 3A4 (P08684 whole entry): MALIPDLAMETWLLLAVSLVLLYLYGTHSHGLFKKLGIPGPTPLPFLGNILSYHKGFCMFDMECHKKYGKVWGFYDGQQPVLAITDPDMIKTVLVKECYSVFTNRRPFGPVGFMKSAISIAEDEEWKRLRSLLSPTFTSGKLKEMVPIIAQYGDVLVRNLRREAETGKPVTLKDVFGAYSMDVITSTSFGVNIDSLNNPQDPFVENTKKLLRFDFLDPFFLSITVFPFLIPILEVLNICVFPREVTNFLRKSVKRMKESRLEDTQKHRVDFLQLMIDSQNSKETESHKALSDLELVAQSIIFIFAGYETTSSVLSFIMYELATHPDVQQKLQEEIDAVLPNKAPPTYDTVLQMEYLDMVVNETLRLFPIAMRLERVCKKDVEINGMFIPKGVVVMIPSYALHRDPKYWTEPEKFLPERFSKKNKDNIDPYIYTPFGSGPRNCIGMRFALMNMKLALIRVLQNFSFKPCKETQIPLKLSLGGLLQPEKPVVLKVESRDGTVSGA
Sequence of CYP3A4 (P08684 whole entry): as above
Sequence of Cytochrome P450 2D6 (P10635 whole entry): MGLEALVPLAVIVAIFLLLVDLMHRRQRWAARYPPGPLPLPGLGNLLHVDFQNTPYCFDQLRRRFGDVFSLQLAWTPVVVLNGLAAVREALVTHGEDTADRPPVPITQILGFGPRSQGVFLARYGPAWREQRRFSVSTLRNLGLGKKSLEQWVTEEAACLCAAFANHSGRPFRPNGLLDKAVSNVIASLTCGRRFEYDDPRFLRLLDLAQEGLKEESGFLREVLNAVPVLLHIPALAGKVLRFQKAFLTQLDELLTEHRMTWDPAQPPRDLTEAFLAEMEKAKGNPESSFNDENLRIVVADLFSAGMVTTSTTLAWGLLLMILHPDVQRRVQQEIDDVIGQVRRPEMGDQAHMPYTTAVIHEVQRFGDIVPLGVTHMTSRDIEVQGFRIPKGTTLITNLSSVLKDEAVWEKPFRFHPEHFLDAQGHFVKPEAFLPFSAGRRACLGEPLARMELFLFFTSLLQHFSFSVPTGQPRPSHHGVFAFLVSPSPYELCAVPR

CCN1CCN(c2nc(C)nc3c2nc(-c2ccccc2Cl)n3CCCOC)CC1
Efficacy (Cannabinoid receptor 2 [1]): 96.5% | metabolised at 0.5 h, 2 µM [2]: 36% | EC50 (Cannabinoid receptor 2 [3]): 4.3 nM | Efficacy (Cannabinoid receptor 1 [4]): 25.7% | metabolised at 0.5 h, 2 µM [5]: 71% | metabolised at 0.5 h, 2 µM [6]: 99% | EC50 (Cannabinoid receptor 1 [7]): 1380 nM

Cc1nc(N2CCN(C)CC2)c2nc(-c3ccccc3Cl)n(C(C)(C)CO)c2n1
Efficacy (Cannabinoid receptor 2 [1]): 72.6% | metabolised at 0.5 h, 2 µM [2]: 43% | inhibition (Rattus norvegicus [8]): 20% | EC50 (Cannabinoid receptor 2 [3]): 12.5 nM | Efficacy (Cannabinoid receptor 1 [4]): 43.2% | metabolised at 0.5 h, 2 µM [5]: 93% | metabolised at 0.5 h, 2 µM [6]: 90% | EC50 (Cannabinoid receptor 1 [7]): 5000 nM

Cc1nc(N2CCN(C)CC2)c2nc(-c3ccccc3Cl)n([C@H](C)CO)c2n1
Efficacy (Cannabinoid receptor 2 [1]): 81.8% | Drug excretion [9]: metabolite_detected | metabolised at 0.5 h, 2 µM [2]: 22% | half-life [10]: 1.7 h | AUC [11]: 514 ng·h/mL | bioavailability [12]: 38% | half-life [13]: 2.3 h | logP [14]: 3.1 | permeability (MDCK): impermeable | bioavailability [15]: 23% | metabolised (CYP2C9): 80% | Activity (Cytochrome P450 1A2): Not Active | inhibition (Rattus norvegicus [16]): Active | inhibition (Rattus norvegicus [17]): inactive | Cmax [18]: 43 ng/mL | Activity (Cytochrome P450 2C9): Not Active | Drug excretion [19]: metabolite_detected | ED50 (Rattus norvegicus [20]): 0.16 mg/kg | Vd [21]: 4 L/kg | metabolised (CYP3A4): 80% | clearance [22]: 38 mL/min/kg | inhibition (Rattus norvegicus [8]): 20% | Vd [23]: 6 L/kg | Activity (Cytochrome P450 2D6): Not Active | Drug excretion [24]: metabolite_detected | EC50 (Cannabinoid receptor 2 [3]): 22.4 nM | clearance [25]: 32 mL/min/kg | pKa [26]: 7.5 | Cmax [27]: 87 ng/mL | metabolised (CYP1A2): 80% | Activity (Rattus norvegicus [28]): Toxic | AUC [29]: 437 ng·h/mL | inhibition (Rattus norvegicus [30]): Active | metabolised at 0.5 h, 2 µM [5]: 50% | solubility [31]: 1800 µg/mL (≈ 4490 µM) | Drug excretion [32]: metabolite_detected | metabolised at 0.5 h, 2 µM [6]: 42% | Activity (Cytochrome P450 3A4): Not Active | EC50 (Cannabinoid receptor 1 [7]): > 100000 nM | inhibition (Rattus norvegicus [33]): Active | Activity (Rattus norvegicus [34]): Toxic

Cc1nc(N2CCN(C)CC2)c2nc(-c3ccccc3Cl)n([C@@H](C)CO)c2n1
Efficacy (Cannabinoid receptor 2 [1]): 96.5% | metabolised at 0.5 h, 2 µM [2]: 11% | EC50 (Cannabinoid receptor 2 [3]): 12.5 nM | metabolised at 0.5 h, 2 µM [5]: 79% | metabolised at 0.5 h, 2 µM [6]: 60% | EC50 (Cannabinoid receptor 1 [7]): > 100000 nM

Cc1nc(N2CCN(C)CC2)c2nc(-c3ccccc3Cl)n(C3CCOCC3)c2n1 [LY2828360]
Ki [35]: 2200 nM | logP [14]: 3.2 | bioavailability [15]: 76% | inhibition (Rattus norvegicus [8]): 85% | pKa [26]: 7.2 | solubility [31]: 100 µg/mL (≈ 234 µM)
